FLuc stim CS = firefly luciferase counter-screen for stimulation assays. P08659. ATPlite luciferase biochemical, luminescence, 10 min; 0 = ATP-free wells, 1 = DMSO control. activation factor at 10 µM. 200,000 tested, under 10 active;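 active means luciferase activation factor, scaled between plate controls, of at least 2 with compound at 10 µM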
Target sequence (P08659 whole entry, looked up): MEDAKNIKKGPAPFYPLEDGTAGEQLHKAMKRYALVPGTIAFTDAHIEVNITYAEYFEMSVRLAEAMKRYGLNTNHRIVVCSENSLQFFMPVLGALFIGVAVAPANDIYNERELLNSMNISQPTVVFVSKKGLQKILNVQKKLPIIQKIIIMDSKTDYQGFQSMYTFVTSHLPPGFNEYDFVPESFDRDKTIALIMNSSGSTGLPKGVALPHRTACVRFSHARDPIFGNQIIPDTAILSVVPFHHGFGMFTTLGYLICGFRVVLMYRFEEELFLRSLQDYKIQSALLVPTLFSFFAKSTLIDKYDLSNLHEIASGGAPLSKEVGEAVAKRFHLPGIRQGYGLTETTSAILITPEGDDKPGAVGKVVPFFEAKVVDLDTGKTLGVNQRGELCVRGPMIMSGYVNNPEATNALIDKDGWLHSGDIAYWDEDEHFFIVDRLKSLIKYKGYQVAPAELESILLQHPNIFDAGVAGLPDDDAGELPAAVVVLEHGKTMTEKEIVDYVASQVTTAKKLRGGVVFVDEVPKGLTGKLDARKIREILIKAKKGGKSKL
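Assay system: Luciferase/luciferin detection reagent, cell-free biochemical luciferase assay / Read-out: luciferase activation / Benchmarks: No-ATP low control, compound-free enzyme-plus-ATP high control / Medium: PBS buffer for ATP / Detection: luminescence measurement of luciferase light output / Schedule: 10 min at ambient temperature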
STAT1 activator = increases IFN-gamma driven STAT1 reporter signal | AID 932 | NIH 3T3 STAT1-luciferase reporter, luminescence; 100% = IFN-gamma alone, no compound | activation (% of control), % at 5.5 µM | 2.6% of 200,000 active;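 active means activation above the screen-wide mean activation plus 3 SD, cut at about 130% in these data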
NF-kB neuron act = compounds increasing NF-kB expression in human neuronal cells | 1.6% of 190,000 active | NF-kB reporter expression; hits give high values | fold change at 12.5 µM | AID 1239; in the data active means fold change above about 3.3
APP 5'UTR act = activates APP 5'UTR luciferase reporter; 1% of 190,000 active; activation, % at 2 µM; SH-SY5Y APP 5'UTR luciferase reporter, luminescence; zero percent = DMSO vehicle wells;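 active means activation above a set limit, based on mean plus 3 SD of controls, cut at about 140% in these data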
sdo1 growth = compounds rescuing growth of sdo1-depleted yeast, bone marrow failure model. S. cerevisiae sdo1-depleted JHY4D growth rescue, OD600 30 h; hits give high values; pdr5 snq2 efflux-pump mutant strain. z-score at 10 µM. 0.21% of 140,000 active. AID 817;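 active means z-score above 3 at both the 24 hr and the 30 hr optical density reads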
FLuc inhib CS = inhibits firefly luciferase, flagging false hits in luciferase inhibition screens; ATPLite firefly luciferase biochemical luminescence, 10 min; P08659; AID 1006; inhibition, % at 10 µM; 1.5% of 200,000 active;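 active means inhibition above about 50% when tested at 10 µM, limit read from the data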
Numbers stand for hits; . = inactive; / = not tested or not shown. Shown are actives, neighbours in structure and some others; about 4.3% of the full set was active somewhere.

SMILES | FLuc stim CS | STAT1 activator | NF-kB neuron act | APP 5'UTR act | sdo1 growth | FLuc inhib CS
CCOC(=O)/C=C(\C)N1N=C(c2ccccc2)CC1c1ccccc1 (stereo unspecified) | . | 141.5 | . | . | / | .
Cc1occc1C(=O)N/N=C/C=C/c1ccccc1 | . | 146 | . | . | / | .
CC(=O)c1ccc(OC(=O)C2c3ccccc3Oc3ccccc32)cc1 | . | . | . | . | . | .
Oc1c(C(c2ccccn2)N2CCCCC2)cc(Cl)c2cccnc12 (stereo unspecified) | . | . | 4.9 | . | / | .
COc1ccc(C2=C(N)c3ccccc3C2=O)cc1 | . | 132.9 | . | . | . | 56.6
Cc1cc(NC(=O)c2ccc([N+](=O)[O-])o2)ccc1NC(=O)c1ccco1 | . | . | 5.1 | . | / | .
CC(C)C(=O)Nc1nc2ccc(S(C)(=O)=O)cc2s1 | . | . | . | . | / | .
COc1ccc2nc(SCC(=O)N3CCCCC3)c(C#N)cc2c1 | . | 131 | . | . | / | .
NC(=O)c1cc(Cc2ccccc2)sc1NC(=O)c1ccco1 | . | 142.3 | 3.37 | . | . | .
CNC(=O)c1ccc(NC(=O)/C=C/c2cccc(F)c2)cc1 | . | . | . | . | / | .
O=C(/C=C\Nc1ccccn1)c1ccc(Cl)cc1 | . | . | . | 175 | . | 91
COc1cc(C2C(S(=O)(=O)c3ccccc3)CON2C)ccc1OCc1ccc(F)cc1 (stereo unspecified) | . | . | 6.6 | . | / | .
CC(Oc1ccc(Cl)cc1Cl)c1nc(-c2ccccn2)no1 (stereo unspecified) | . | . | . | . | . | .
Cc1cccc2nc(CSc3ccccc3C(=O)O)cn12 | . | . | . | . | . | .
CCOc1nc(NC(=O)NS(=O)(=O)Oc2cccc(Cl)c2)nc(-c2ccccc2)n1 | . | . | . | . | . | .
C=CCn1c(/N=C/c2ccc(N(C)C)cc2)nc2ccccc21 | . | . | . | . | . | 93.9
C/C(=N\NC(=O)C1(C)CC1(Br)Br)c1ccc(NC(=O)C2CCC2)cc1 (stereo unspecified) | . | . | . | . | . | .
Cc1ccc(-c2noc(CCC(=O)NCCN3CCN(Cc4ccccc4)CC3)n2)cc1 | . | . | . | . | . | .
O=C(Cn1nnc2ccccc21)C1CC1 | . | . | . | . | . | .
CC1(C)Cc2c(sc(NC(=O)c3ccco3)c2C#N)CO1 | . | . | . | . | . | 75
Cc1cc(C(=O)N2CCN(CCc3ccccc3)CC2)no1 | . | . | . | . | . | .
COc1ccc(-c2csc(N3C(=O)C4C5c6ccccc6C(c6ccccc65)C4C3=O)n2)cc1 (stereo unspecified) | . | . | . | . | . | .
O=c1c(Cc2ccc(F)cc2)c(O)ccn1CCCN1CCOCC1 | . | . | . | . | / | .
O=c1[nH][nH]cc1C=Nc1ccccc1Cl | . | . | . | . | / | .
CCCCCN1C=CC(=C2C(=O)c3ccccc3C2=O)C=C1 | . | . | / | . | / | 97
SMILES | FLuc stim CS | STAT1 activator | NF-kB neuron act | APP 5'UTR act | sdo1 growth | FLuc inhib CS
CCCc1nnc(SCC(=O)N2CCCCC2)n1CC1CCCO1 (stereo unspecified) | . | . | . | . | . | .
CCOC(=O)N1CCC(N(CCN(C)C)C(=S)Nc2cc(C)cc(C)c2)CC1 | . | . | . | . | . | .
Cc1ccc(C(=O)n2c(=S)nc3ccccn32)cc1 | . | 150 | . | 184 | . | 96
Cc1ccccc1SCCNC(=O)CCc1ccccc1 | . | 149 | . | . | / | .
Cc1cccc(-c2cc3nc(C)cc(N4CC(C)CC(C)C4)n3n2)c1 (stereo unspecified) | . | . | . | . | . | .
CCN(/C=N/S(=O)(=O)c1ccc(Cl)cc1)CC | . | . | / | . | / | .
O=C(OCC(=O)N1CCOCC1)c1ccccc1SCC(=O)N1CCCC1 | . | . | . | . | . | .
O=C(NC1CC1)c1ccc(-c2nc3ccccc3s2)s1 | . | . | . | . | . | 95.9
Cc1cc(C)c(C#N)c(SCc2nc3ccccc3c(=O)[nH]2)n1 | . | . | . | 152.7 | / | .
CCN1CCN(C(=O)c2ccc(-c3nc4ccccc4s3)s2)CC1 | . | 129.6 | 4.18 | . | / | .
CSc1nc2ncc(C(=O)O)c(N)n2n1 | . | . | . | . | / | .
Cc1csc(C(C#N)C(=O)c2cc3ccccc3o2)n1 (stereo unspecified) | . | . | . | . | . | 88
COCc1cc(C)nc2sc(C(=O)Nc3nccs3)c(N)c12 | . | 132 | . | . | . | .
N/C(=N\OCc1ccccc1)c1nonc1N | . | 129.2 | . | . | / | .
Cc1ccc(C(=O)NCCCc2ccccc2)c(C)c1 | . | 136.0 | . | 160.2 | / | .
CC(=O)COc1ccc2c3c(c(=O)oc2c1)CCCC3 | . | . | . | . | . | .
O=C(Nc1cccc([N+](=O)[O-])c1)C(=O)N1CCCCC1 | . | 132 | . | . | / | .
Cc1csc(NC(=O)c2cc3c(s2)CCC3)n1 | . | . | 9.8 | . | . | 79
Cc1cc(C)c2c(N)c(C(=O)NC3CC3)sc2n1 | . | . | . | . | . | .
Cc1ccc(S(=O)(=O)NC(=O)NC(C)Cc2ccccc2)cc1 (stereo unspecified) | . | . | . | . | / | .
O=C(Nc1nccs1)C1Cc2ccccc2CN1S(=O)(=O)c1ccc(F)cc1 (stereo unspecified) | . | . | . | 155 | . | .
O=C(Nc1ccccc1)c1cnc2n(c1=O)CCS2 | . | . | . | . | . | .
O=C(NC1CCCCC1)C(c1ccc(O)c(O)c1)N(C(=O)Cn1nnc2ccccc21)c1cccc(O)c1 (stereo unspecified) | . | . | . | . | / | .
C/C(=N\Nc1cccc([N+](=O)[O-])c1)c1ccccc1O | . | 135.1 | . | . | / | .
Cc1ccc(C(=O)NC2CCc3ccccc3C2=O)cc1 (stereo unspecified) | . | 141 | 3.9 | 156 | / | 62
SMILES | FLuc stim CS | STAT1 activator | NF-kB neuron act | APP 5'UTR act | sdo1 growth | FLuc inhib CS
COc1cccc(NC(=O)Cn2c(=O)n(-c3ccccc3)c(=O)c3sccc32)c1 | . | . | . | . | / | .
CC(C)(C)NC(=O)NC(=O)COc1ccccc1C#N | . | 140 | . | 187 | . | .
O=C(NCCc1ccccc1)Nc1ccc(Cl)cc1 | . | 147 | . | / | . | .
CC(=O)Nc1ccc(/C=N/N2CCCCC2)cc1 | . | 135.4 | . | . | / | .
CCCNCc1nnc(-c2ccccc2Cl)o1 | . | . | . | . | . | .
CN=c1c([N+](=O)[O-])nn(-c2ccc3c(c2)OCCO3)n1O | . | . | . | . | / | .
c1ccc2c(C3=NNC(=NC4CCCCC4)SC3)c[nH]c2c1 | . | . | . | . | . | .
Cc1cccc(C)c1NC(=O)c1ccc(-c2ccc(Cl)cc2Cl)o1 | . | . | . | . | . | .

Screening data: PubChem BioAssay, several laboratories
